According to ChEMBL document CHEMBL1129322, “Discovery and optimization of a novel class of orally active nonpeptidic endothelin-A receptor antagonists” (J Med Chem, 1996):
Values belong to the compound of their own block, whether it stands above or below them.

What was measured:
Endothelin-1 receptor = molecular target: T1, Endothelin-1 receptor (Homo sapiens, UniProt P25101); experiment: Binding affinity towards human Endothelin A receptor by measuring its ability to displace [125I]ET1 from CHO cells; type: cell-based
T1 sequence (P25101 whole entry): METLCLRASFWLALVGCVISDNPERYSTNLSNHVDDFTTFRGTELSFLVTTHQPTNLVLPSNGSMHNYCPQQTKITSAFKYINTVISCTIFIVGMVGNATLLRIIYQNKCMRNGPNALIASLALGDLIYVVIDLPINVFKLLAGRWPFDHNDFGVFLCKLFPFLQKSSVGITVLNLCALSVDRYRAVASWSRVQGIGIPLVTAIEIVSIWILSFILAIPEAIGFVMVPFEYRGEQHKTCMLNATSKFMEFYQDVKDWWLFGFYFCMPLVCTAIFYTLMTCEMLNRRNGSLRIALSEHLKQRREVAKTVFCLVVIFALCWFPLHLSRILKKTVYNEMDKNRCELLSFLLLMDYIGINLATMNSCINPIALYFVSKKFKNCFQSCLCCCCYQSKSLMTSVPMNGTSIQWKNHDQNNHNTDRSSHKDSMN

Oryctolagus cuniculus = organism: Oryctolagus cuniculus; experiment: Functional vascular ET-1 antagonism was determined in rabbit aorta rings with intact endothelium; settings: read-out: pA2 (converted)
Rattus norvegicus [1] = experiment: Ability to protect rats from ET-1 induced sudden death in rats after peroral administration; type: functional
Procedure, shortened: (§1)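 Male Sprague-Dawley rats (280-320 g) were pretreated orally with antagonist 4 h before a tail-vein injection of ET-1 (6 nmol/kg), which causes severe ECG disturbances and lethality within minutes. Oral doses were 10, 30 or 100 mg/kg. Lethality was scored as deaths/n, and ED100 was taken as the dose giving complete protection.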

[2] = molecular target: T2, Endothelin receptor (Rattus norvegicus) (UniProt P26684+P21451); experiment: In vivo prevention of ET-1-induced sudden death in 5 rats by pretreatment with endothelin receptor antagonist at a dose of 100 mg/kg p.o.; 0/5; type: functional, organism-based; set-up: dose 100 mg/kg; procedure, shortened: as §1
T2 sequence (P21451 whole entry, looked up): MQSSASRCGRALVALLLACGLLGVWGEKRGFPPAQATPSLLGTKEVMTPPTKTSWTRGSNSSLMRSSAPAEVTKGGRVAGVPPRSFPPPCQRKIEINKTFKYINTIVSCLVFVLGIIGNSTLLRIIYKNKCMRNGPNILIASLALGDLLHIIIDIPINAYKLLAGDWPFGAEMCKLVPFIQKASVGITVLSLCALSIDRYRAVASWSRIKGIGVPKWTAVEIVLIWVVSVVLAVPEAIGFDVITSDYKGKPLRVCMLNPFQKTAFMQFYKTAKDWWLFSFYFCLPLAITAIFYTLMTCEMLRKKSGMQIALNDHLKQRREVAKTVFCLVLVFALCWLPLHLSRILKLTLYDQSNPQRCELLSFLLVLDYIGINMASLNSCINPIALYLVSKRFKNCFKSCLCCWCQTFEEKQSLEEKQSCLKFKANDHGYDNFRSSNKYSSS
T2 sequence (P26684 whole entry, looked up): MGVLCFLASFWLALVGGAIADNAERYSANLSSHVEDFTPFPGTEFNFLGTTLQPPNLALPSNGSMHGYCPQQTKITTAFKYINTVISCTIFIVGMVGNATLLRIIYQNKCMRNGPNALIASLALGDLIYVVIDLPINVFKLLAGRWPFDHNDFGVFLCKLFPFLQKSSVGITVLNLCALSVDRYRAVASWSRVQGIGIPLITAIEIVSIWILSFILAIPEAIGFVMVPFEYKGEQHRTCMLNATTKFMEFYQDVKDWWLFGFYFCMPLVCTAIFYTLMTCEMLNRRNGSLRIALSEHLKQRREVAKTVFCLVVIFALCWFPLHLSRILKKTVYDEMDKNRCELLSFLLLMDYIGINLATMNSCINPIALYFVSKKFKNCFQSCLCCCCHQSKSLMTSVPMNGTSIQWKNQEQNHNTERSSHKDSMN

[3] = molecular target: T2, Endothelin receptor (Rattus norvegicus); experiment: In vivo prevention of ET-1-induced sudden death in 6 rats by pretreatment with endothelin receptor antagonist at a dose of 10 mg/kg p.o.; 6/6; type: functional, organism-based; set-up: dose 10 mg/kg; procedure, shortened: as §1
[4] = molecular target: T2, Endothelin receptor (Rattus norvegicus); experiment: In vivo prevention of ET-1-induced sudden death in 6 rats by pretreatment with endothelin receptor antagonist at a dose of 30 mg/kg p.o.; 2/6; type: functional, organism-based; set-up: dose 30 mg/kg; procedure, shortened: as §1
Rattus norvegicus [5] = experiment: Ability to protect rats from ET-1 induced sudden death in after peroral administration; type: functional; procedure, shortened: as §1
[6] = molecular target: T2, Endothelin receptor (Rattus norvegicus); experiment: In vivo prevention of ET-1-induced sudden death in 9 rats by pretreatment with endothelin receptor antagonist at a dose of 30 mg/kg p.o.; 9/9; type: functional, organism-based; set-up: dose 30 mg/kg; procedure, shortened: as §1
[7] = molecular target: T3, Endothelin receptor type B (Homo sapiens, UniProt P24530); experiment: (§2) Binding affinity towards human Endothelin B receptor by measuring its ability to displace [125I]ET-3 from CHO cells; type: cell-based
T3 sequence (P24530 whole entry): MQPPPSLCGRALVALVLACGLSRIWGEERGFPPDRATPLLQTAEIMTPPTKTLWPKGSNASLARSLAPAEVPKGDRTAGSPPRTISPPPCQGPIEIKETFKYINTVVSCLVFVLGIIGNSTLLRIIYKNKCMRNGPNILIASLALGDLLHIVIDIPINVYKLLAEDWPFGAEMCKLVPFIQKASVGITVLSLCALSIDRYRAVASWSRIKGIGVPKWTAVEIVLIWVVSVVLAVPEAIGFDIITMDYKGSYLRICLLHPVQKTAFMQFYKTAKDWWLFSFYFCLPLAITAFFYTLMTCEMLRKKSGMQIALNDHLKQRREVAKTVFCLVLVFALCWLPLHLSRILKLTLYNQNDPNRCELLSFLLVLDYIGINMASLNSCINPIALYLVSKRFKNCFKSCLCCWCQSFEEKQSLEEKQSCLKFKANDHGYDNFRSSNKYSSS
Procedure, shortened: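 Membranes ([…]) from stably transfected CHO cells expressing human ET_A or ET_B receptors, or guinea pig cerebellum (ET_B), incubated with 25 pmol/L [125I]ET-1 or [125I]ET-3 with or without drugs; nonspecific binding defined with […] ET-1.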

[8] = molecular target: T2, Endothelin receptor (Rattus norvegicus); experiment: In vivo prevention of ET-1-induced sudden death in 6 rats by pretreatment with endothelin receptor antagonist at a dose of 30 mg/kg p.o.; type: functional, organism-based; set-up: dose 30 mg/kg; procedure, shortened: as §1
[9] = molecular target: T3, Endothelin receptor type B; experiment: as §2; type: cell-based; remark: listed apart in the source
Rattus norvegicus [10] = experiment: Ability to protect rats from ET-1 induced sudden death in rats after intravenous administration; type: functional
Procedure, shortened: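 Male Sprague-Dawley rats (280-320 g) received antagonist intravenously and were then challenged with ET-1 (6 nmol/kg) injected into a tail vein, a dose that causes lethality within minutes. ED100 was the intravenous dose giving complete protection from sudden death.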

[11] = molecular target: T2, Endothelin receptor (Rattus norvegicus); experiment: In vivo prevention of ET-1-induced sudden death in 5 rats by pretreatment with endothelin receptor antagonist at a dose of 10 mg/kg p.o.; 5/5; type: functional, organism-based; set-up: dose 10 mg/kg; procedure, shortened: as §1
[12] = molecular target: T2, Endothelin receptor (Rattus norvegicus); experiment: In vivo prevention of ET-1-induced sudden death in 6 rats by pretreatment with endothelin receptor antagonist at a dose of 30 mg/kg p.o.; 0/6; type: functional, organism-based; set-up: dose 30 mg/kg; procedure, shortened: as §1

SMILES: COc1nc(OC(C(=O)O)C(OC)(c2ccccc2)c2ccccc2)nc2c1CCO2 (stereo unspecified)
Ki (Endothelin-1 receptor): 0.9 nM
Kb (Oryctolagus cuniculus): 0.933 nM
ED100 (Rattus norvegicus [1]): 100 mg/kg
Lethality [2]: 0
Lethality [3]: 6
Lethality [4]: 2

Ki (Endothelin-1 receptor): 0.12 nM
SMILES: COc1cc(C)nc(OC(C(=O)O)C(OC)(c2ccccc2)c2ccccc2)n1 (stereo unspecified)

Ki (Endothelin-1 receptor): 174 nM
SMILES: CCOc1cc(OCC)nc(OC(C(=O)O)C(OC)(c2ccccc2)c2ccccc2)n1 (stereo unspecified)

SMILES: COc1nc(OC(C(=O)O)C(OC)(c2ccccc2)c2ccccc2)nc2c1CCC2 (stereo unspecified)
Ki (Endothelin-1 receptor): 0.4 nM
Kb (Oryctolagus cuniculus): 0.575 nM
ED100 (Rattus norvegicus [5]): 100 mg/kg
Lethality [2]: 0
Lethality [6]: 9

Ki (Endothelin-1 receptor): 130 nM
SMILES: COc1cc(OC)nc(OC(C(=O)O)C(O)(c2ccccc2)c2ccccc2)n1 (stereo unspecified)

SMILES: CCCOc1ccc2c(c1)[C@@H](c1ccc(OC)cc1OCC(=O)O)[C@H](C(=O)O)[C@H]2c1ccc2c(c1)OCO2 [SB-209670]
Kb (Oryctolagus cuniculus): 0.158 nM
ED100 (Rattus norvegicus [1]): 100 mg/kg

Ki (Endothelin-1 receptor): 1 nM
SMILES: COC(c1ccccc1)(c1ccccc1)C(Oc1nc(C)cc(C)n1)C(=O)O (stereo unspecified)

Ki (Endothelin-1 receptor): 24 nM
SMILES: COc1cc(OC)nc(OC(C(=O)O)C(OC)(c2cccc(C)c2)c2cccc(C)c2)n1 (stereo unspecified)

Ki (Endothelin-1 receptor): 11 nM
SMILES: COc1cc(OC)nc(OC(C(=O)O)C(OC)(c2cccc(F)c2)c2cccc(F)c2)n1 (stereo unspecified)

Ki (Endothelin-1 receptor): 200 nM
SMILES: COc1cc(OC)nc(OC(C(=O)O)C(OC)(c2ccc(C)cc2)c2ccc(C)cc2)n1 (stereo unspecified)

Ki [7]: 3 µM
Ki (Endothelin-1 receptor): 250 nM
SMILES: COC(=O)C(Oc1nc(OC)cc(OC)n1)C(C)(Oc1ccc(C(C)C)cc1)c1ccccc1 (stereo unspecified)

Ki (Endothelin-1 receptor): 150 nM
SMILES: COc1cc(OC)nc(OC(C(=O)O)C(OC)(c2ccccc2F)c2ccccc2F)n1 (stereo unspecified)

Ki (Endothelin-1 receptor): 0.7 nM
SMILES: CCc1cc(C)nc(OC(C(=O)O)C(OC)(c2ccccc2)c2ccccc2)n1 (stereo unspecified)

SMILES: Cc1noc(NS(=O)(=O)c2cccc3c(N(C)C)cccc23)c1C [BMS-182874]
Kb (Oryctolagus cuniculus): 81.3 nM
ED100 (Rattus norvegicus [1]; po): > 100 mg/kg
Lethality [8]: 6

Ki [7]: 4.7 µM
Ki (Endothelin-1 receptor): 160 nM
SMILES: COC(=O)C(Oc1nc(OC)cc(OC)n1)C(C)(Oc1ccc(SC)cc1)c1ccccc1 (stereo unspecified)

SMILES: COc1cc(OC)nc(OC(C(=O)O)C(OC)(c2ccccc2)c2ccccc2)n1 (stereo unspecified)
Ki [9]: 371 nM
Kb (Oryctolagus cuniculus): 45.7 nM
ED100 (Rattus norvegicus [10]): 10 mg/kg
ED100 (Rattus norvegicus [1]): 30 mg/kg
Lethality [11]: 5
Lethality [12]: 0

Ki (Endothelin-1 receptor): 340 nM
SMILES: COc1cc(OC)nc(OC(C(=O)O)C(OCCC(C)(C)C)(c2ccccc2)c2ccccc2)n1 (stereo unspecified)

Ki (Endothelin-1 receptor): 245 nM
SMILES: COc1cc(OC)nc(OC(C(=O)O)C(OC)(c2ccc(Cl)cc2)c2ccc(Cl)cc2)n1 (stereo unspecified)

Ki (Endothelin-1 receptor): 22 nM
SMILES: COc1cccc(C(OC)(c2cccc(OC)c2)C(Oc2nc(OC)cc(OC)n2)C(=O)O)c1 (stereo unspecified)

Ki (Endothelin-1 receptor): 1 nM
SMILES: CCc1cc(CC)nc(OC(C(=O)O)C(OC)(c2ccccc2)c2ccccc2)n1 (stereo unspecified)

SMILES: COc1cccc(Oc2c(NS(=O)(=O)c3ccc(C(C)(C)C)cc3)ncnc2OCCO)c1
Kb (Oryctolagus cuniculus): > 1000 nM
ED100 (Rattus norvegicus [1]): >100 mg/kg
